H69AR inhibit: blocks growth of human H69AR lung tumor cells; H69AR lung tumor viability, ATP luminescence, 72 h; stronger effect = lower value; viability, % at 10 µM; 85,000 compounds, 6% hits; AID 598;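 active means viability at or below 40%; inactive means viability above 40%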;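 further: multidrug resistant small cell line overexpressing MRP-1 efflux transporter; 100% = mean luminescence of untreated control wells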
HCT116 PTEN-null: PTEN-deleted cell growth suppression. AID 827. HCT116 PTEN-null viability, CellTiter-Glo, 60 h; stronger effect = lower value. viability, % at 10 µM. 140,000 compounds, 1.2% hits;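 active means viability at or below a set limit, 4 SD under the median of all tested compounds, cut at about 3.7% in these data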;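 further: PTEN knockout HCT116 line with beta catenin targeted HCT116 as companion control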
HUVEC prolif 384: inhibitors of human endothelial cell proliferation; HUVEC proliferation, CellTiter-Glo luminescence, 72 h; stronger effect = lower value; viability, % at 10 µM (by protocol); 86,000 compounds, 1.1% hits; AID 648;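 active means viability at or below 30%; inactive means viability above 30%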;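 further: 100% = median luminescence of DMSO-only cell control wells on each plate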
HCT116 bCat-KO: beta-catenin-lacking colon tumor cell growth suppression; viability, % at 10 µM; HCT116 beta-catenin knockout viability, CellTiter-Glo, 60 h; stronger effect = lower value; AID 818; 140,000 compounds, 1.5% hits;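 active means viability at or under a set limit, the compound median less 4 SD, cut at about 6% in these data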;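 further: 0% = Hyamine 1622 control at 20 µM and 100% = untreated cell control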
Pyk2 oligo antag: antagonists of human Pyk2 oligomerization; Q14289; Q293 cells, Pyk2 FERM NanoBiT luminescence; stronger effect = lower value; z-score (the deposit names both 25 µM and 10 µM); 99,000 compounds, 0.83% hits;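 active means Z-score of -3 or lower, scaled per plate to the spread of control and sample wells; inactive means z-score above -3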;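 further: negative z-score means lost luminescence so less FERM oligomerization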
Target sequence (Q14289 whole entry, looked up): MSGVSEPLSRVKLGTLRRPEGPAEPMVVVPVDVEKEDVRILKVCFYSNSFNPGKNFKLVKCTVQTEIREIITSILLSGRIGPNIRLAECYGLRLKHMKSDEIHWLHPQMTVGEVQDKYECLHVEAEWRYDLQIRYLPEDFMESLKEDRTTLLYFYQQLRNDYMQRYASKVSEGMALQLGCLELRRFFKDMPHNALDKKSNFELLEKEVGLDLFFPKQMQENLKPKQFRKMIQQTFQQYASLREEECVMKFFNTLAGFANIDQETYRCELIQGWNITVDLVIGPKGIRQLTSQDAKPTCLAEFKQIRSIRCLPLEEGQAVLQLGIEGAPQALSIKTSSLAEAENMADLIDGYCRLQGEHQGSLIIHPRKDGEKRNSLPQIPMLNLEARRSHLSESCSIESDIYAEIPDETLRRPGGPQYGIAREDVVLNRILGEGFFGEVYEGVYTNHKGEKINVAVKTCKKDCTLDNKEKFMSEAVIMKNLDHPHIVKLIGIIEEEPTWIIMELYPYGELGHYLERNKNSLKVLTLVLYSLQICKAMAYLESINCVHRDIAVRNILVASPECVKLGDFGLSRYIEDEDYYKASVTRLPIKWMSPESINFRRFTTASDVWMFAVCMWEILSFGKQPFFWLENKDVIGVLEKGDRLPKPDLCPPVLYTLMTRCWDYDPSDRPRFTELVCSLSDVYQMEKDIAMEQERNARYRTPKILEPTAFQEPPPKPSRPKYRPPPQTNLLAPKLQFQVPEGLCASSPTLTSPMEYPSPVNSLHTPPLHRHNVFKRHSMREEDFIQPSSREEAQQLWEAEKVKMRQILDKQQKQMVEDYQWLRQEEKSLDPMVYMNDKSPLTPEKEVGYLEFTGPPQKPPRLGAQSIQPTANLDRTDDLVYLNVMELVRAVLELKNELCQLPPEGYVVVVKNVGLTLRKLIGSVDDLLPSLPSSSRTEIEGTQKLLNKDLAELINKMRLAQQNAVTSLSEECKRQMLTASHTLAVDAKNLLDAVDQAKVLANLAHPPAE
Lung fibro prol: blocks proliferation of human lung fibroblasts; LL 47 human lung fibroblast viability, ATP luminescence; stronger effect = lower value; viability, % at 10 µM; 85,000 compounds, 1.1% hits;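 active means viability at or below 50% in the single dose screen; inactive means viability above 50%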;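 further: compound exposure lasted 72 h before the ATP readout; 100% = median luminescence of untreated cell-only wells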
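Material: human lung fibroblast line LL 47, low passage; Evaluation: viability percentage against median untreated-cell control; Buffer or medium: 15% FBS in IMEM; Incubation: 72 h compound exposure at 37 °C after overnight plating; Dosing: 0.1% DMSO in all compound wells; Measured by: CellTiter-Glo luminescence.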
Numbers without * were called inactive; / = no result shown. The entries come from a sample that favours hits as a whole.

SMILES	H69AR inhibit	HCT116 PTEN-null	HUVEC prolif 384	HCT116 bCat-KO	Pyk2 oligo antag	Lung fibro prol
N#Cc1cccc(NC(=O)Cn2c3[n+](c4ccc(C(F)(F)F)cc42)CCCCC3)c1	/	101.6	/	84.5	0.79	/
O=C(CN1CCN(S(=O)(=O)c2ccccc2)CC1)Nc1ccccc1C(=O)c1ccccc1	/	57.4	/	52.4	/	/
Cc1ccc(S(=O)(=O)N2CCCN(S(=O)(=O)c3ccc4c(c3)OCCO4)CC2)cc1	32.1*	91.8	94.9	106.9	-3.01*	92.8
COc1ccc(-c2ccc(C#N)c(SCC(=O)NCCc3ccccc3)n2)cc1OC	/	4.0	/	5.7*	/	/
CCOc1ccc(S(=O)(=O)Oc2ccc3ccccc3c2)cc1	/	77.0	/	75.5	/	/
COC(=O)c1ccc(-c2nc3ccc(C)cc3o2)cc1	26.3*	9.6	65.9	11.0	-0.28	97.5
Cc1ccc(C(O)(C(=O)NN(C(=O)c2ccccc2)c2ccccc2)c2ccc(C)cc2)cc1	/	53.3	/	68.7	/	/
CCN1CCCC1CNC(=O)c1cc2c(-c3ccc(Cl)cc3)nn(C)c2s1 (configuration not stated)	2.1*	5.9	1.7*	3.2*	/	10.8*
CCC1=Nc2ccc(Br)cc2C(c2ccccc2)N1CC(=O)OC (configuration not stated)	/	71.9	/	75.2	-0.88	/
C=CCn1c2ccccc2c2nnc(SCc3ccc4nonc4c3)nc21	80.2	55.7	67.5	62.1	-1.36	81.7
COc1ccc2c(c1)nc1n2CN(CC2CCCO2)CN1Cc1ccccc1 (configuration not stated)	24.7*	/	68.2	/	/	86.5
c1ccc2c(c1)OCC(CNc1ncnc3sccc13)O2 (configuration not stated)	/	17.5	/	15.9	/	/
COc1ccc(-c2ccc(SCC(=O)N3c4ccccc4CC3C)nn2)cc1OC (configuration not stated)	/	102.5	/	91.8	-3.22*	/
COCc1cc(=O)[nH]c(Nc2nc(C)c3cc(OC)ccc3n2)n1	89.3	92.6	86.4	87.5	/	98.5
Cc1ccsc1/C=C1\SC(N2CC(C)OC(C)C2)=NC1=O (configuration not stated)	/	101.9	/	89.0	/	/
Fc1cccc2sc(Nc3nc4cc5c(cc4s3)OCO5)nc12	/	66.1	/	66.4	/	/
CCc1ccccc1OCc1nnc(N)s1	105.6	95.3	92.2	93.0	-0.12	92.6
Cc1cc(C)cc(NC(=O)OCCN2CCN(Cc3ccccc3)CCC2=O)c1	/	97.3	/	89.7	/	/
Cc1ccc(Cn2c(-c3nonc3N)nc3ccccc32)cc1	/	80.4	/	83.4	-0.27	/
Cc1ccccc1C(=O)c1cccn1CC(=O)NCCN1CCN(c2cccc(C)c2C)CC1	5.2*	7.3	6.1*	4.3*	1.07	73.0
O=C(CN(Cc1ccc(F)cc1)C(=O)Cn1nnc2ccccc21)NCC1CCCO1 (configuration not stated)	105.3	104.7	101.4	97.3	1.66	100.9
OC(CCCN1CCC(O)(c2ccc(Cl)cc2)CC1)c1ccc(F)cc1 (configuration not stated)	81.0	0.7*	115.6	0.6*	/	87.5
COc1ccccc1N(C(=O)c1ccncc1)c1nc(-c2ccc([N+](=O)[O-])cc2)cs1	/	50.6	/	59.1	/	/
CCOc1cc2nc(-c3ccc(OC)c(OC)c3)nc(NCCCN3CCOCC3)c2cc1OC	18.2*	57.2	57.7	65.4	0.98	82.4
COc1cc(Cn2c(-c3nonc3N)nc3ccccc32)ccc1C	17.9*	96.7	40.0	96.3	-1.32	48.1*
SMILES	H69AR inhibit	HCT116 PTEN-null	HUVEC prolif 384	HCT116 bCat-KO	Pyk2 oligo antag	Lung fibro prol
O=C(N/N=C\c1ccc(CNS(=O)(=O)c2ccc(Cl)cc2)o1)C(=O)Nc1ccc(Oc2ccccc2)cc1	/	2.0*	/	1.4*	/	/
Cc1ccc(C(c2nnnn2CC2CCCO2)N2CCN(c3cccc(C)c3C)CC2)cc1 (configuration not stated)	55.2	66.2	98.6	65.5	-3.44*	91.1
CCn1c(=O)c(C(=O)Nc2ccsc2C(=O)OC)c(O)c2ccccc21	/	4.8	/	4.7*	/	/
O=C(Cc1cccs1)NCCSc1c(-c2ccc(Cl)cc2)[nH]c2ccccc12	/	12.3	/	4.7*	/	/
CCOC(=O)c1oc2cc(O)c(CC)cc2c(=O)c1-c1ccc2c(c1)OCCO2	51.6	109.6	120.1	85.8	/	96.0
Clc1ccc(-c2ccc(/C=N/Nc3cc(N4CCOCC4)nc(N4CCOCC4)n3)o2)cc1	29.5*	39.2	13.2*	42.5	-0.53	73.7
CC1=NN=C(c2ccccc2)C(c2c[nH]c3ccccc23)N1O (configuration not stated)	/	91.2	/	92.1	/	/
COC(=O)COc1ccc(S(=O)(=O)NCCC2=CCCCC2)cc1Cl	99.0	91.9	10.2*	103.4	1.26	73.8
COc1ccc(C(C)(C)C)cc1NC(=O)Nc1ccc2c(c1)OCO2	21.8*	45.4	59.6	46.7	-0.97	97.8
Cc1ccc(Cn2ccc(NC(=O)c3noc4c3CCc3ccccc3-4)n2)cc1	103.2	51.9	81.0	36.5	0.59	103.5
CN(C)S(=O)(=O)N1CCc2ccccc21	56.0	96.7	98.3	87.8	-0.11	98.8
CC(C)CC(=O)/C=C/n1c(=S)oc2ccccc21	/	2.4*	/	3.8*	/	/
Cc1sc(NC(=O)CSc2nnnn2C2CCCCC2)c(C#N)c1C	/	100.1	/	98.3	-0.32	/
CCOC(=O)c1nnc(-c2ccc(C)cc2)nc1Sc1cccc(Cl)c1	33.2*	80.3	52.9	77.9	-1.12	80.6
Cc1cc(Br)cc(C)c1OCCCCN(C)C	/	58.9	/	56.8	0.34	/
CCOC(=O)C(CSCC(=O)c1ccc(Cl)cc1)NC(=O)OC(C)(C)C (configuration not stated)	95.5	91.6	88.8	86.7	0.97	85.5
Cc1ccc(C)c(Cn2c(=O)n(CCCC(=O)NCc3ccco3)c(=O)c3ccccc32)c1	36.0*	31.2	85.7	38.1	/	82.9
CCNC(=S)N(CCc1ccccc1C)Cc1cc2cc(OC)c(OC)cc2[nH]c1=O	/	86.6	/	77.5	/	/
N#CC(c1ccc(Cl)cc1)(c1ncc(C(F)(F)F)cc1Cl)N1CCOCC1 (configuration not stated)	/	81.3	/	90.4	-0.55	/
Cc1ccc(-c2nn(-c3ccccc3)c3[nH]c(=O)c(CNCCN(C)C)cc23)cc1	17.2*	/	42.7	/	/	74.1
CCOC(=O)NC(=O)C(=CNc1ccccc1C)C(=O)NC(=O)OCC	/	99.1	/	103.6	/	/
COc1ccc(/C=C/C(=O)c2cc(F)ccc2OC(=O)c2ccccc2)cc1OC	/	/	/	/	-0.09	/
Nc1nnc(SCc2ccc(Cl)cc2)s1	99.6	0.8*	97.6	0.8*	-0.76	107.3
CCN(CC)S(=O)(=O)c1ccc2c(c1)nc(SCC(=O)NC1CC1)n2-c1ccccc1OC	80.0	82.0	79.3	89.0	-3.3*	101.0
COc1cccc(C(c2nnnn2CCc2ccccc2)N2CCN(c3ccccc3)CC2)c1OC (configuration not stated)	76.4	65.7	95.8	62.9	-3.27*	84.9
